Only some compounds are listed: those with a hit (about 2.3% of all), similar ones and a draw of the others.
Rpn11 block – Rpn11 (human) deubiquitinase inhibition. human 26S proteasome, Ub4-pepOG fluorescence polarization; 20S core pre-blocked with epoxomicin. 360,000 tested, 0.59% active. inhibition, % at 20 µM. AID 588493. O00487;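 active = inhibition at 20 µM, scaled to each plate's controls, above about 33%, limit read from the data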
Target sequence (O00487 whole entry, looked up): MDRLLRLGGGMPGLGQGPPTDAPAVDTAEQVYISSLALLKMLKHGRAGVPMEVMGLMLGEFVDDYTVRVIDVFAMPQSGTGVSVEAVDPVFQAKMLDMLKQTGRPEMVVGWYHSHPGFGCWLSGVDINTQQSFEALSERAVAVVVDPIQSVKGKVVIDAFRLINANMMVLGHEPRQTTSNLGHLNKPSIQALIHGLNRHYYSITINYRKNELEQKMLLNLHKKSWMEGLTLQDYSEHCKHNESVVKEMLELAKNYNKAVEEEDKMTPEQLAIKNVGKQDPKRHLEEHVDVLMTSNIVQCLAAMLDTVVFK
TPT1 inhibitor – inhibitors of Candida albicans tRNA 2'-phosphotransferase TPT1; AID 1962; 300,000 tested, 0.81% active; inhibition, % at 5 µM; recombinant caTPT1, FP RNA substrate dephosphorylation;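 active = inhibition above the mean of all tested compounds plus 3 SD, set per screening campaign, cut at about 24% in these data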;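 note: plate controls were DMSO alone for no effect and ferristatin control at 100 nM for full effect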
Myeloid diff MLP – compounds promoting myeloid differentiation; ER-HoxA9 myeloid progenitors, lysozyme-GFP differentiation, flow cytometry; calls only at 10 µM; 360,000 tested, 1% active;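 active = normalized GFP-positive differentiation at or above the plate's own cutoff, the solvent-only control mean plus 3 SD; inconclusive = no clear call, values can overlap the other calls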;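 note: cells exposed to compound for four days before flow analysis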
CSN inh – CSN deneddylation inhibition. Purified CSN, SCF-Nedd8-OG deneddylation, fluorescence polarization. inhibition, % at 12.5 µM. Q92905. 360,000 tested, 0.38% active;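 active = pattern-corrected inhibition above about 35%, with an unprinted fluorescence ratio check between 0.5 and 1.5, limit read from the data, passing the limit was not always enough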;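 note: 0% = enzyme with substrate and 100% = substrate without enzyme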
Target sequence (Q92905 whole entry, looked up, one chain of several): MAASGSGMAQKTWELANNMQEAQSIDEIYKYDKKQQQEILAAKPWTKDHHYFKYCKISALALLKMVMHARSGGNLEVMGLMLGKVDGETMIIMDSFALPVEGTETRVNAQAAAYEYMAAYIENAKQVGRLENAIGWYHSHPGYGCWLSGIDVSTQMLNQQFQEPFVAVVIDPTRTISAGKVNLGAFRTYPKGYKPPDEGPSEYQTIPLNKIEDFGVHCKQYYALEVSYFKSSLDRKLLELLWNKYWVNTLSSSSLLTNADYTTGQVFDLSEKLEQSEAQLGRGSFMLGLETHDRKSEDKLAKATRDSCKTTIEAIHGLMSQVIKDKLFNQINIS
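Test system: Human Csn5 produced in HEK293T cells | Compound: 12.5 µM single point | Times: 90 min, room temperature | Signal: Fluorescence polarization readout | Read-out basis: % inhibition of substrate cleavage by Csn5 | Controls: no-enzyme wells high, enzyme-with-substrate wells low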
HNF4A DNA FP – change in binding of human HNF4 alpha to DNA; P41235; HNF4a-FITC DNA binding, fluorescence polarization, 1 h; activity change, % at 10 µM; 360,000 tested, 0.3% active; AID 1224865; in the data active = activity change above about 30%, passing the limit was not always enough
HNF4A confirm – change in binding of human HNF4 alpha to DNA, retest. shares compounds with HNF4A DNA FP. 210 tested, 99% active. HNF4A-FITC DNA binding, fluorescence polarization, 1 h. activity change, % at 12.5 µM; call rule not given here
Active calls of the source: *; i = inactive; ? = inconclusive; nt = no result shown; + = active, no number.

SMILES | Rpn11 block | TPT1 inhibitor | Myeloid diff MLP | CSN inh | HNF4A DNA FP | HNF4A confirm
OC(COc1ccc(C2C=CCC2)cc1)CN1CCCCC1 (stereo not drawn) | 15 | -1 | i | 6 | 42* | 39*
Cc1cc(=O)oc2cc(NC(=O)c3cccc(F)c3)ccc12 | 27 | 3 | i | 42* | 41* | 35*
CCS(=O)(=O)Nc1cccc(C2=NN(S(=O)(=O)CC)C(c3ccccc3)C2)c1 (stereo not drawn) | 1 | 1 | i | 10 | 55* | 79*
Cc1cc(C)c(NC(=O)CSCc2nc3sc(C)c(C)c3c(=O)[nH]2)c(Cl)c1 | nt | nt | i | 18 | 43* | 74*
COc1ccc(-c2ccc(NS(=O)(=O)c3cc([N+](=O)[O-])c(C)c([N+](=O)[O-])c3)cc2)nn1 | 1 | -2 | i | 12 | -3 | nt
CS(=O)(=O)Nc1cccc(C2=NN(S(C)(=O)=O)C(c3ccccc3)C2)c1 (stereo not drawn) | -6 | -4 | i | 8 | 24 | nt
CCN1CCN(C(=O)c2ccc3c(c2)N(Cc2ccc(F)cc2)C(=O)c2ccccc2S3=O)CC1 (stereo not drawn) | -3 | 0 | i | 0 | 3 | nt
O=C(NCCNC(=O)c1ccco1)c1ccc(F)cc1 | -2 | -3 | i | 1 | 3 | nt
Cc1ccc2sc(N(CCCN(C)C)C(=O)c3nc4ccccc4s3)nc2c1C | 2 | 0 | i | 107* | 217* | 205*
O=C(/C=C/c1ccc(OCCCF)cc1)Nc1ccnc(-c2cccnc2)n1 | 36 | 5 | i | 20 | 36* | 52*
CC(=O)Nc1cc2c(cc1[N+](=O)[O-])-c1ccc(F)cc1C2 | 10 | nt | i | 6 | 32* | 39*
Cc1sc(-n2c(C)cc(/C=N/n3cnnc3)c2C)c(C#N)c1C | 4 | -1 | i | 3 | 2 | nt
O=C(CCn1c(=O)oc2ccccc21)Nc1ccc(N2CCOCC2)cc1 | 8 | 3 | i | 3 | -1 | nt
CC(C)c1cn(CC[C@@H]2CC[C@@H](NC(=O)C3CCCCC3)[C@@H](CO)O2)nn1 | nt | nt | i | 1 | -2 | nt
NC(=O)CC(NC(=O)Cc1cccc2ccccc12)c1ccc(NC2CCCCC2)c([N+](=O)[O-])c1 (stereo not drawn) | 11 | 10 | i | 24 | 51* | 56*
COc1cccc(/C=C2\SC(=S)N(CCCC(=O)Nc3cc(C)on3)C2=O)c1 | nt | 3 | i | 36* | 47* | 67*
C/C(=N\NC(=O)c1ccncc1)c1cc2ccccc2oc1=O | -2 | 5 | i | 2 | 2 | nt
COc1ccc([N+](=O)[O-])cc1N(CC(=O)N1CCN(Cc2ccccc2)CC1)S(C)(=O)=O | 1 | 0 | i | 0 | 2 | nt
Cc1ccc(NC(=O)c2ccc(NCc3ccco3)c([N+](=O)[O-])c2)cc1Cl | nt | 9 | i | 90 | 47* | 93*
N=c1n(CC(=O)c2ccc([N+](=O)[O-])cc2)c2ccccc2n1Cc1ccc(Cl)cc1 | nt | 3 | i | 12 | 40* | 119*
COc1ccc(CCCN2CCC(CN3CCNC(=O)C3=O)CC2)cc1OC | 4 | nt | i | 3 | 0 | nt
CCOc1ncccc1C(=O)OCC(=O)N(CC(C)C)C1CCS(=O)(=O)C1 (stereo not drawn) | -3 | -4 | i | -1 | 6 | nt
N=c1n(CC(=O)c2ccc([N+](=O)[O-])cc2)c2ccccc2n1Cc1ccccc1 | nt | 9 | i | 31 | 68* | 107*
Cc1cc(C)n2c(NCc3ccccc3)c(-c3cc4ccccc4o3)nc2n1 | nt | nt | + | 2 | 61* | 65*
O=C(Nc1cc2c3c(c1)C1CCCC1CN3CC1CCCC21)c1ccccc1 (stereo not drawn) | -2 | 9 | i | 6 | -8 | nt
SMILES | Rpn11 block | TPT1 inhibitor | Myeloid diff MLP | CSN inh | HNF4A DNA FP | HNF4A confirm
CC(C)[C@H](NC(=O)OC(C)(C)C)c1cc(C(=O)N[C@@H](C)c2ccccc2)c(N)s1 | nt | nt | i | 12 | 41* | 37*
CCCC(=O)Nc1nc(C)c(-c2csc(Nc3ccc(Cl)cc3)n2)s1 | 21 | 9 | i | 12 | 5 | nt
COc1ccc(C=NNc2ccc([N+](=O)[O-])cn2)cc1 | nt | nt | i | 6 | 72* | 79*
CN(Cc1ccccc1)C(=O)CCN1C(=O)c2cccc([N+](=O)[O-])c2C1=O | 1 | nt | i | -1 | 2 | nt
Cc1ccc(NC(=S)Nc2cccc3cnccc23)cc1 | 9 | -2 | i | 31 | 4 | nt
Cc1[nH]c2ccccc2c1/C=N/Nc1ccccc1[N+](=O)[O-] | 0 | 1 | i | 0 | -2 | nt
O=C(NC1CCCC1)c1cc(-c2ccc(Cl)cc2Cl)on1 | 2 | -3 | i | 3 | 1 | nt
O=C(c1ccc([N+](=O)[O-])s1)N1CCc2ccccc21 | nt | 1 | + | 19 | 67* | 53*
COc1ccc(/C=N/N2C(=O)CSC2=S)cc1 | 10 | 7 | i | 0 | 4 | nt
O=C(Nc1nccs1)c1cc(-c2ccccn2)nc2c(Cl)cccc12 | -54 | -1 | i | 26 | 72* | 45*
O=C(NC1CCCC1)c1cccc2c1C(=O)c1ccc(N3CCCCC3)cc1S2(=O)=O | nt | nt | i | 22 | 52* | 54*
CCOC(=O)c1[nH]c(C)c(C(=O)N2CCN(c3ccccc3)CC2)c1C | -4 | -4 | i | -8 | 8 | nt
CCC(CC)Nc1ccc(C(CC(N)=O)NC(=O)Cc2ccc(Br)cc2)cc1[N+](=O)[O-] (stereo not drawn) | 17 | 21 | i | 32 | 52* | 37*
O=C(Nc1ccc([N+](=O)[O-])cc1)C(Cc1ccccc1)N1C(=O)c2cccc3cccc(c23)C1=O (stereo not drawn) | nt | 0 | i | 24 | 54* | 94*
CC(C)C(=O)Nc1ccc(NC(=S)NC(=O)c2cc3ccccc3o2)cc1 | -3 | 4 | i | -1 | 0 | nt
O=C1/C(=C/c2ccc(O)cc2)SC(=S)N1Cc1cccnc1 | 12 | 19 | i | 7 | 51* | 61*
CC1CC(C)(C)NC(=S)N1CCC(=O)N1CCc2ccccc21 (stereo not drawn) | -4 | -1 | i | -8 | 1 | nt
COc1cc(/C=C(\C#N)c2nc3ccccc3[nH]2)ccc1OC(=O)c1ccco1 | 19 | 15 | i | 5 | 38* | 52*
C#CCOCCOCCOCCNc1nc(N2CCN(C(=O)[C@H](CCCCN)n3cc([C@@H](N)C(C)CC)nn3)CC2)nc(N2CCN(C(=O)[C@H](CCCCN)n3cc([C@@H](N)CC(C)C)nn3)CC2)n1 (stereo partly drawn) | 23 | 2 | i | 69* | 72* | 112*
CC(C)(C)c1cc(C2=CSC3=NCCN23)cc(C(C)(C)C)c1O | 0 | -1 | i | -1 | 0 | nt
